Experimental data of several laboratories.
Lines come from different studies, so protocols differ.
ASIC1: Acid-sensing ion channel 1 (ASIC1, Homo sapiens, UniProt P78348)
speB: speB (Escherichia coli, UniProt P60651)

CNC(=O)c1ccc(-c2cnn3ccc(C(=O)N(C)c4ccc(Cl)c(C(=O)OC)c4)cc23)cc1
IC50 (Casein kinase I isoform delta (CSNK1D, Homo sapiens, UniProt P48730); enzyme activity; inhibitor): > 30 µM

CC[C@H](C)[C@H](NC(=O)[C@@H]1CCCN1C(=O)[C@H](C)NC(=O)[C@@H]1CSSC[C@@H]2NC(=O)[C@H](CC(=O)O)NC(=O)[C@H](CCCNC(=N)N)NC(=O)[C@H](CCC(=O)O)NC(=O)[C@H](CCCNC(=N)N)NC(=O)CNC(=O)[C@H](CC(=O)O)NC(=O)[C@@H]3CSSC[C@H](NC(=O)[C@H](CCC(=O)O)NC(=O)[C@H](CC(C)C)NC(=O)CNC(=O)[C@H](C)NC(=O)[C@H](CSSC[C@H](NC(=O)[C@H](Cc4ccccc4)NC(=O)[C@@H](N)CO)C(=O)N[C@@H](CC(C)C)C(=O)N[C@@H](C(C)C)C(=O)N[C@@H](CCCCN)C(=O)N[C@@H](Cc4c[nH]c5ccccc45)C(=O)N[C@@H](CCCCN)C(=O)N[C@@H](CCC(N)=O)C(=O)N3)NC2=O)C(=O)N[C@@H](Cc2c[nH]c3ccccc23)C(=O)N[C@@H](CCCCN)C(=O)N[C@@H](CCCNC(=N)N)C(=O)N[C@@H](CCCNC(=N)N)C(=O)NCC(=O)N[C@@H](CC(N)=O)C(=O)N[C@@H](CCCCN)C(=O)N[C@@H](CO)C(=O)N[C@@H](CO)C(=O)N[C@@H](C(C)C)C(=O)N1)C(=O)N[C@H](C(=O)O)[C@@H](C)O
Kd (ASIC1; binding; SPR; pH 7.5): 0.0277 nM

O=S(=O)(O)c1ccc2c(N=Nc3c(O)ccc4ccccc34)cccc2c1
Ki (Bcl-2-related protein A1 (Mus musculus, UniProt Q07440, C113S/P104K); ligand displacement; FP): 1.62 µM

CN(C)C(=N)N=C(N)N
Ki (speB; enzyme activity; inhibitor; absorbance; pH 8.5): 1250 µM

CNC(=O)c1ccc(-c2cnn3ccc(C(=O)N(C)c4ccc(Cl)c(C(=O)O)c4)cc23)cc1
IC50 (5-hydroxytryptamine receptor 2B (HTR2B, Homo sapiens, UniProt P41595); cell-free assay): > 30 µM

COc1ccc2[nH]c(C)c(CC[N+](C)(C)C)c2c1
EC50 (5-hydroxytryptamine receptor 2C (HTR2C, Homo sapiens, UniProt P28335); calcium signal; agonist): > 5 µM

CC(C)=CCN=C(N)N
Ki (speB; enzyme activity; inhibitor; absorbance; pH 8.5): 8.59 µM

CC[C@H](C)[C@@H]1NC(=O)[C@@H](NC(=O)[C@H](CCC(=O)O)NC(=O)[C@H](CC(N)=O)NC(=O)[C@@H](N)CO)CSSC[C@@H]2NC(=O)[C@@H]3CSSC[C@@H](C(=O)N[C@H](C(=O)N4CCC[C@H]4C(=O)N[C@H](C(=O)N4CCC[C@H]4C(=O)NCC(=O)O)[C@@H](C)CC)C(C)C)NC(=O)[C@H](C(C)C)NC(=O)[C@H](CCC(=O)O)NC(=O)[C@H](Cc4ccccc4)NC(=O)[C@H](CO)NC(=O)[C@H](Cc4c[nH]cn4)NC(=O)[C@H](CCCNC(=N)N)NC(=O)[C@H](CCCNC(=N)N)NC(=O)[C@H](CCCCN)NC(=O)[C@H](Cc4ccc(O)cc4)NC(=O)[C@H](CSSC[C@H](NC(=O)[C@H](CO)NC(=O)[C@H](CC(C)C)NC(=O)[C@H](Cc4c[nH]c5ccccc45)NC(=O)[C@H](CCCCN)NC(=O)[C@H](CCCNC(=N)N)NC1=O)C(=O)N[C@@H](C(C)C)C(=O)N[C@@H](CC(=O)O)C(=O)N[C@@H](CCCNC(=N)N)C(=O)N[C@@H](CCCCN)C(=O)N[C@@H](CC(N)=O)C(=O)N[C@@H](CC(=O)O)C(=O)N3)NC(=O)[C@H](CCC(=O)O)NC(=O)[C@H](CC(C)C)NC(=O)CNC(=O)[C@H](CCC(=O)O)NC2=O
Kd (ASIC1; binding; SPR): 1.4 nM
